T cruzi growth-1: inhibitors of T. cruzi proliferation | inhibition, % at 8.34 µM | T. cruzi beta-gal in NIH3T3, GalScreen luminescence, 90 h | AID 624255 | 77,000 tested, 5.9% active;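 active = mean inhibition above about 93%, with at least 55% of replicates each passing it, limit read from the data, passing the limit was not always enough; inconclusive = only one of those two conditions holds; inactive = neither condition holds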
IDH1 R132H inh: IDH1 R132H (human) inhibition. O75874. IDH1 R132H reductase, diaphorase/resazurin fluorescence, 60 min. inhibition, % at 10 µM. 70,000 tested, 0.18% active. AID 624101; in the data active = inhibition above about 34%; inconclusive = no clear call, values can overlap the other calls; inactive = below about 11%
Target sequence (O75874 whole entry R132H): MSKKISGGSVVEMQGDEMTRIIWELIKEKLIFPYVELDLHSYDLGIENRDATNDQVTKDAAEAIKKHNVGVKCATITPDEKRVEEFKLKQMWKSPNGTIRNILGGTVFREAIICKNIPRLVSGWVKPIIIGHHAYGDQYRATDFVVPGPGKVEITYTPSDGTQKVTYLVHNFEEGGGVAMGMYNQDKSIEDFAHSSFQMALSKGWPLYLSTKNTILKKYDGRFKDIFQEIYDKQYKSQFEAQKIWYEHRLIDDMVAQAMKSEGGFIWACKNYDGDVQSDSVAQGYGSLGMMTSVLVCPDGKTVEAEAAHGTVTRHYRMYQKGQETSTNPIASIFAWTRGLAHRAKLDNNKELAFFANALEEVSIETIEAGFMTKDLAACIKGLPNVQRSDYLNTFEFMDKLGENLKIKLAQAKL
Pf Dd2 growth: inhibitors of Plasmodium falciparum Dd2 growth. AID 1159554. P. falciparum Dd2 growth, SYBR Green, 72 h; stronger effect = lower value. activity change, % at 10 µM. 94,000 tested, 2.3% active; in the data active = activity change below about -80%; inconclusive = no clear call, values can overlap the other calls
KDM4C inh: KDM4C (human) demethylase inhibition | inhibition, % at 12.5 µM | 96,000 tested, 0.15% active | Q9H3R0 | AID 720574 | GST-KDM4C 2-372, H3K9me3 peptide, LANCE TR-FRET;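 active = mean replicate inhibition above about 25%, with at least 55% of replicates also reaching it, limit read from the data, passing the limit was not always enough; inconclusive = only one of those two conditions met; inactive = neither condition met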
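System – N-terminal GST-fused human GASC-1 (KDM4C) fragment, residues 2-372 · Input – enzyme final amount 10 nM · Technique – LANCE TR-FRET, Eu antibody, ULight-streptavidin, EDTA, ex 340 nm, em 618/671 nm · Medium – HEPES buffer, pH 7.5, plus ascorbate · Incubation – enzyme reaction 30 min, then detection 60 min, both room temperature · Reagent – H3K9me3 peptide with Fe(II)/2OG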
T cruzi growth-2: inhibitors of T. cruzi proliferation; shares compounds with T cruzi growth-1; T. cruzi beta-gal in NIH3T3, GalScreen luminescence, 90 h; inhibition, % at 8.35 µM; 5,600 tested, 72% active;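 active = mean replicate inhibition above about 95% and at least 55% of replicates individually reaching it, limit read from the data; inconclusive = only one of the two criteria is met; inactive = neither criterion is met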
T cruzi growth-3: blocks T. cruzi growth in NIH3T3 host cells; 5,600 tested, 21% active; shares compounds with T cruzi growth-1; T. cruzi beta-gal in NIH3T3, GalScreen luminescence, 90 h; inhibition, % at 2.09 µM;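 active = mean inhibition above about 95%, with at least 55% of replicates also reaching it, limit read from the data; inconclusive = meets just one of the two conditions; inactive = meets neither condition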
NIH3T3 tox: kills mouse NIH/3T3 fibroblasts | shares compounds with T cruzi growth-1 | AID 651742 | cytotoxicity (signal decrease), % at 8.35 µM | 5,600 tested, 14% active | NIH/3T3 viability, CellTiter-Glo ATP luminescence, 90 h;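 active = mean signal decrease across replicates above about 35% based on untreated-well scatter, with enough replicates individually passing, limit read from the data; inconclusive = no rule stated though some were filed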
3T3 cytotox 2: kills mouse NIH/3T3 fibroblasts. NIH/3T3 viability, CellTiter-Glo ATP luminescence, 90 h. inhibition, % at 24.9 µM. 5,600 tested, 56% active. shares compounds with T cruzi growth-1. AID 651744;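 active = mean loss of cell viability signal at or above a set limit, and enough replicates individually reaching it; inconclusive = meets only the mean limit or only the replicate share; inactive = meets neither condition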
Numbers stand for hits; – = inactive; ? = inconclusive; · = no result shown. The list is not random: actives were taken first. Their share in the collection is about 5.9%.

SMILES	T cruzi growth-1	IDH1 R132H inh	Pf Dd2 growth	KDM4C inh	T cruzi growth-2	T cruzi growth-3	NIH3T3 tox	3T3 cytotox 2
O=C(CC1CC1)Nc1ccc2c(c1)[C@@H]1C[C@@H](CC(=O)N3CCCCC3)O[C@H](CO)[C@@H]1O2	110	–	–	–	–	–	–	–
O=C(Nc1ccc(F)cc1)N1CCCCN2[C@@H](CO)[C@H](c3ccc(-c4ccncc4)cc3)[C@@H]2C1	–	·	–	–	·	·	·	·
COc1ccc(S(=O)(=O)N(C)CC(=O)Nc2ccc(C(N)=O)cc2)cc1Cl	·	–	·	·	·	·	·	·
C[C@@H]1CCCCO[C@@H](CN(C)Cc2ccc3c(c2)OCO3)[C@H](C)CN([C@@H](C)CO)C(=O)c2cc(NC(=O)Nc3ccc4c(c3)OCO4)ccc2O1	103	·	–	–	99	–	–	–
COc1ccc(C#Cc2ccc([C@@H]3[C@@H](CO)N4CCCCN(C(=O)Nc5ccc(F)cc5)C[C@H]34)cc2)cc1	116	·	–	–	97	120	123	105
C[C@@H]1CCCCO[C@@H](CN(C)S(=O)(=O)c2ccc(Cl)cc2)[C@H](C)CN([C@@H](C)CO)C(=O)c2cc(NC(=O)Nc3ccc4c(c3)OCO4)ccc2O1	102.7	–	–	–	110.5	–	–	–
CC(=O)N(C)C[C@H]1Oc2cc(C#CCN(C)C)ccc2S(=O)(=O)N([C@H](C)CO)C[C@@H]1C	?	–	–	–	?	–	–	–
O=C(CN1CCOCC1)N1CCCCN2[C@H](CO)[C@H](c3ccc(-c4ccccc4)cc3)[C@H]2C1	–	·	–	–	·	·	·	·
CC(C)CC#Cc1ccc([C@H]2[C@H](CO)N3CCCCN(C(=O)NC4CCCC4)C[C@@H]23)cc1	113	·	–	–	–	–	43	103
COc1ccc(NC(=O)Nc2ccc3c(c2)C(=O)N([C@@H](C)CO)C[C@H](C)[C@@H](CN(C)S(=O)(=O)c2ccc(Cl)cc2)OCCCC[C@@H](C)O3)cc1	107	–	–	–	109	112	–	–
OC[C@@H]1[C@H](c2ccc(C#Cc3ccccc3F)cc2)[C@H]2CN(Cc3cncnc3)CCCCN12	117.9	·	–	–	102.9	96.1	43.6	105.5
COc1cccc(C(=O)Nc2ccc3c(c2)OC[C@H](C)NC[C@H](C)[C@@H](OC)CN(C)C3=O)c1	·	·	–	–	·	·	·	·
O=C(O)CCCCCC(=O)N/N=C/c1cc(O)ccc1Br	·	–	·	·	·	·	·	·
C[C@@H]1CN([C@@H](C)CO)S(=O)(=O)c2ccc(/C=C/c3ccccc3)cc2O[C@@H]1CN(C)C(=O)Nc1cccc(F)c1	126.6	–	–	–	100.8	104.6	?	29.1
COc1ccccc1NC(=O)N1CCCCN2[C@H](CO)[C@H](c3ccc(-c4ccc(C)cc4)cc3)[C@H]2C1	–	·	–	–	·	·	·	·
COc1ccccc1C#Cc1cnc2c(c1)C(=O)N([C@@H](C)CO)C[C@@H](C)[C@H](CN(C)C(=O)CC1CC1)O2	108	–	–	–	112	111	–	45
O=C(Nc1ccc(F)cc1)N1CCCCN2[C@@H](CO)[C@@H](c3ccc(-c4ccncc4)cc3)[C@@H]2C1	–	·	–	–	·	·	·	·
CC(C)CC#Cc1ccc2c(c1)O[C@@H](CN(C)Cc1ccccc1)[C@@H](C)CN([C@H](C)CO)S2(=O)=O	–	–	–	–	·	·	·	·
CO[C@@H]1CN(C)C(=O)c2ccc(NS(=O)(=O)c3cn(C)cn3)cc2OC[C@@H](C)N(Cc2cccc(F)c2)C[C@@H]1C	–	–	–	–	·	·	·	·
Cc1ccccc1-c1ccc([C@@H]2[C@@H](CO)N3CCCCN(C(=O)NC4CCCC4)C[C@H]23)cc1	–	·	–	–	·	·	·	·
COCCNC(=O)C[C@H]1CC[C@@H]2[C@@H](COc3ccc(NC(C)=O)cc3C(=O)N2C)O1	–	·	–	–	·	·	·	·
COc1ccc(S(=O)(=O)Nc2ccc3c(c2)C(=O)N([C@H](C)CO)C[C@H](C)[C@H](CN(C)S(=O)(=O)c2ccc(Cl)cc2)OCCCC[C@H](C)O3)cc1	?	–	–	–	103	107	–	–
C[C@@H]1CCCCO[C@@H](CN(C)C(=O)CCC(F)(F)F)[C@@H](C)CN([C@@H](C)CO)C(=O)c2cc(NC(=O)Nc3ccc4c(c3)OCO4)ccc2O1	–	–	–	–	·	·	·	·
Cc1noc(C)c1NC(=O)N(C)C[C@@H]1Oc2ccc(NC(=O)CCN3CCOCC3)cc2CC(=O)N([C@@H](C)CO)C[C@H]1C	–	–	–	–	·	·	·	·
C[C@H](CO)N1C[C@H](C)[C@@H](CN(C)C(=O)C2CCCCC2)Oc2ncc(/C=C/c3ccccc3)cc2C1=O	113	–	-89	–	112	–	–	–
SMILES	T cruzi growth-1	IDH1 R132H inh	Pf Dd2 growth	KDM4C inh	T cruzi growth-2	T cruzi growth-3	NIH3T3 tox	3T3 cytotox 2
CC(C)NC(=O)N1[C@H](C#N)[C@H](c2ccc(C#CC3CCCC3)cc2)[C@H]1CO	101.5	·	–	–	102.9	100.9	–	–
C[C@H]1CN([C@@H](C)CO)C(=O)c2cccc(NC(=O)Nc3ccc(C(F)(F)F)cc3)c2O[C@H]1CN(C)Cc1ccc2c(c1)OCO2	99	·	–	–	106	103	–	98
C[C@H]1CN([C@@H](C)CO)C(=O)c2cccc(NC(=O)Nc3ccc(C(F)(F)F)cc3)c2O[C@@H]1CN(C)Cc1ccc2c(c1)OCO2	–	·	–	·	·	·	·	·
COc1ccc(S(=O)(=O)Nc2ccc3c(c2)C(=O)N([C@@H](C)CO)C[C@@H](C)[C@H](CN(C)S(=O)(=O)c2ccc(F)cc2)OCCCC[C@H](C)O3)cc1	100.4	·	–	·	103.4	–	–	–
C[C@@H]1CCCCO[C@@H](CN(C)C(=O)C2CCCCC2)[C@@H](C)CN([C@H](C)CO)C(=O)c2cc(NC(=O)Cc3ccccc3)ccc2O1	–	–	–	–	·	·	·	·
COc1ccc([N+](=O)[O-])cc1NC(=O)C(C)N1C(=O)C2CC=C(Cl)CC2C1=O (configuration not stated)	·	–	·	·	·	·	·	·
CCC(=O)N1CCCCN2[C@@H](CO)[C@H](c3ccc(-c4cccnc4)cc3)[C@@H]2C1	100	·	–	–	96	–	–	29
CC(C)NC(=O)N(C)C[C@@H]1Oc2ccc(N(C)C)cc2CC(=O)N([C@@H](C)CO)C[C@@H]1C	–	–	–	–	·	·	·	·
COc1ccc(NC(=O)N2C[C@H](O)COC[C@H]3O[C@@H](CC(=O)N4CCCCC4)CC[C@@H]32)cc1	–	·	–	–	·	·	·	·
N#C[C@H]1[C@H](c2ccc(C#CC3CCCC3)cc2)[C@H](CO)N1C(=O)Nc1ccc(F)cc1	103.1	·	–	–	106.2	–	–	105.1
Cc1ccc(-c2ccc([C@@H]3[C@H]4CN(C(=O)Nc5cccc(F)c5)CC(=O)N4[C@H]3CO)cc2)cc1	·	·	–	–	·	·	·	·
